Experimental data reported in paper PMC11947739 (Alzheimer's & Dementia : Translational Research & Clinical …, 2025).

Experiments:
human 5-HT2b receptor = human 5-HT2b receptor (Homo sapiens, UniProt P41595); test: 5-HT2bR competitive radioligand binding, [125I]
[1] = system: neurology patients / AD patients; settings: ref 1-8 of Supporting Data; cited from earlier work
h5-HT2b and m5-HT2b = test: Gq activation and β-arrestin-1 recruitment, statements covering both species; format: cell-based, human and mouse; settings: absence of an activator
Method in brief: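 Human and mouse 5-HT2b receptors were tested in cells. Serotonin-driven Gq activation and β-arrestin-1 recruitment were read across increasing test compound concentrations. The same read-outs were taken with vehicle and no activator to capture basal (inverse agonist) activity. Data are mean ± SEM of three to four independent experiments, each in duplicate or triplicate. EC50 and Emax were derived.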

Sequence of human 5-HT2b receptor (P41595 whole entry): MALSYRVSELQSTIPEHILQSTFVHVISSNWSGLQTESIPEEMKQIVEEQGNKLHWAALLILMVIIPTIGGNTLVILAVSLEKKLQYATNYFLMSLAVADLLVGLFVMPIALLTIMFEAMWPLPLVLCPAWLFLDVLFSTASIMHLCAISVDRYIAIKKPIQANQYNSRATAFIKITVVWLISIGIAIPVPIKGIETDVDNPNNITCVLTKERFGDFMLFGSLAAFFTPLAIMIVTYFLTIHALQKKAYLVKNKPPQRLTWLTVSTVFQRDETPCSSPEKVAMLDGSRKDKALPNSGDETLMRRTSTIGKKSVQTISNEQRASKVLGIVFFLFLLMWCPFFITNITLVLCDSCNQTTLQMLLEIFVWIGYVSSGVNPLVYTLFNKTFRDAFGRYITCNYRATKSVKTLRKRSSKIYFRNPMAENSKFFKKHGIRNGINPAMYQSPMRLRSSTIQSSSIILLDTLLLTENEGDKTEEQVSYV

Structure (SMILES): Cc1cc(-c2ccccc2)nnc1NCCN1CCOCC1 [minaprine]
- IC50 (human 5-HT2b receptor): 863 ± 8 nM
- Risk for cardiotoxicity, drowsiness, or weight gain [1]: low risk

Structure (SMILES): Cc1nc2n(c(=O)c1CCN1CCC(c3noc4cc(F)ccc34)CC1)CCCC2 [risperidone]
- Basal (constitutive) 5-HT2bR activity (h5-HT2b and m5-HT2b): inhibited basal 5‐HT2bR
